# Assays:
# [1] = target: NTR1 (NTR1-positive HT-29 cells) (Homo sapiens, UniProt P30989); assay: In vitro competitive cell binding assay against 125I-NT; conditions: as supported by the similar IC50 values
# [2] = tested on: NTR1-expressing HT-29 tumor; assay: Immunohistochemistry and fluorescence microscopy of HT-29 tumor sections; assay type: in vivo, mice bearing human HT-29 xenograft
# How it was run: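 Dye-conjugated test compound given i.v. to HT-29 xenograft mice, with or without a blocking dose of NT peptide. Tumors taken 4 h p.i., […], cut at 6 μm (cryostat, −25 °C) and fixed in ice-cold acetone for 15 min. Peroxidase quenched with 3% H2O2 in methanol, then blocked with 10% horse serum for 1 h at RT. Anti-CD31 with labelled secondary (1:200), DAPI 2 μg/mL for 20 min at 37 °C. Confocal imaging, 40× objective.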
# [3] = In vitro stability in PBS; assay type: physicochemical; conditions: PBS (1×), 37 MBq/mL, radio-HPLC
# How it was run: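 64Cu-labelled test compound HPLC-purified, solvent evaporated and taken up in 1× PBS at 37 MBq/mL. Radiochemical purity by radio-HPLC at 30 min, 2 h and 6 h of incubation.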
# [4] = tested on: NTR1-positive HT-29 tumor; assay: Ex vivo near-infrared fluorescence imaging of tumors and organs; assay type: in vivo, mice bearing human HT-29 xenograft
# [5] = tested on: NTR1-positive HT-29 tumor; assay: In vivo near-infrared fluorescence imaging; design: species or system mice bearing human HT-29 xenograft; conditions: 1.5 nmol i.v., 1 and 4 h p.i., Cy5.5 filter set
# [6] = Biodistribution in nude mice bearing HT-29 tumor; assay type: in vivo, nude mice bearing HT-29 xenograft; conditions: for tissue uptake at 4 h: male, athymic nude BALB/c nu/nu, mouse, total radioactivity
# How it was run: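 HT-29 cells (McCoy's 5A, 10% FBS, 37 °C, 5% CO2; trypsin-EDTA at 80% confluence) at 1 × 10^6 per 0.1 mL s.c. in the shoulder of 4–6-wk male BALB/c nu/nu mice, used at ≥3 mm tumor diameter. 3.7 MBq 64Cu-labelled test compound (HPLC-purified, in PBS) given. Mice killed under inhalation anesthesia 4 h p.i.; tissues weighed and gamma-counted. Group mean %ID/g ± SD.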
# [7] = tested on: NTR1-positive HT-29 tumor; assay: Small animal PET imaging in HT-29 xenograft mice; assay type: in vivo, human HT-29 xenograft in male athymic mice (BALB/c nu/nu)
# How it was run: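 Xenografts were HT-29 cells, 1 × 10^6 per 0.1 mL s.c. in the shoulder, tumors ≥3 mm. Radioligand labelled with 64CuCl2 in NH4OAc pH 5.5 at 37 °C for 60 min, HPLC-purified, in PBS (about 10.2 GBq/μmol). About 3.7 MBq via tail vein, n = 3/group; blocking group co-given 100 μg unlabelled NT. PET at 1 and 4 h p.i. ROI counts/g/min (1 g/mL density assumed) divided by injected dose gave %ID/g.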
# NTR1 (NTR1-positive HT-29 cells), sequence (P30989 whole entry): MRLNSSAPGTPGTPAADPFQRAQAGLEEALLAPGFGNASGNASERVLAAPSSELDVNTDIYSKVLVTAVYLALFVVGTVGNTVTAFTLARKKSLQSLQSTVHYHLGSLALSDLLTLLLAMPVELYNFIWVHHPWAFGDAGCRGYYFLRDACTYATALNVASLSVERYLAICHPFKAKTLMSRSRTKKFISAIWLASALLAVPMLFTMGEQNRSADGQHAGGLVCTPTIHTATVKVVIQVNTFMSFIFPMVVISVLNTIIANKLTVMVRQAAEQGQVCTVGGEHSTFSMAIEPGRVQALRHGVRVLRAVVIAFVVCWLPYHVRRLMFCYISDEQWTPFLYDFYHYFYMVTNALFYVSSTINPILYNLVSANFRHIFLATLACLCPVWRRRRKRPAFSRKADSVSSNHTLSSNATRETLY
SMILES,binding affinity compared between DOTA-NT-Cy5.5 and NT (in words) [1],"fluorescent signal in tumors of blocking animals (in words) ([2]; 4 h p.i., with blocking dose of NT peptide vs without)","specific binding in HT-29 tumor (in words) ([2]; FL microscope, coinjected Cys-NT peptide)",radiochemical purity ([3]; 30 min after incubation),radiochemical purity ([3]; 2 h after incubation),radiochemical purity ([3]; 6 h after incubation),"tumor uptake relative to liver, optical imaging (in words) ([4]; HT-29 tumor vs liver, optical imaging)","tumor to muscle contrast (in words) ([4]; PET and ex vivo fluorescence, 4 h p.i.)","organs with high probe uptake (in words) ([4]; ex vivo fluorescence, 1.5 nmol i.v., 4 h p.i.)",tumor fluorescence signal in vivo (in words) [5],"tumor-to-muscle ratio ([6]; 4 h p.i., based on biodistribution, HT-29 xenograft, mean ± SD)","tumor uptake relative to liver, PET and biodistribution (in words) ([6]; HT-29 tumor vs liver, PET imaging and biodistribution)","muscle, lung, and heart uptake (in words) ([6]; biodistribution, 4 h p.i., 3.7 MBq)","tissue uptake at 4 h ([6]; kidney, 3.7 MBq)","tissue uptake at 4 h ([6]; liver, 3.7 MBq)","tumor uptake ([7]; PET ROI, HT-29 xenograft, 1 h p.i., ~3.7 MBq tail vein, n = 3/group, mean ± SD)","inhibition of tumor uptake by nonradioactive Cys-NT (in words) ([7]; blocking experiment, P < 0.05, all time points (Figures 3 and 5: PET and fluorescence))","uptake in normal organs, blocked vs unblocked (in words) ([7]; liver, kidneys, muscle, with vs without 100 μg unlabeled NT)"
CC[C@H](C)[C@H](NC(=O)[C@H](Cc1ccc(O)cc1)NC(=O)[C@@H]1CCCN1C(=O)[C@H](CCCNC(=N)N)NC(=O)[C@H](CCCNC(=N)N)NC(=O)[C@@H]1CCCN1C(=O)[C@H](CCCCN)NC(=O)[C@H](CSC1CC(=O)N(CCNC(=O)CCCCC[N+]2=C(C=CC=CC=C3N(CC)c4ccc5c(S(=O)(=O)O)cc(S(=O)(=O)[O-])cc5c4C3(C)C)C(C)(C)c3c2ccc2c(S(=O)(=O)O)cc(S(=O)(=O)O)cc32)C1=O)NC(=O)CN1CCN(CC(=O)O)CCN(CC(=O)O)CCN(CC(=O)O)CC1)C(=O)N[C@@H](CC(C)C)C(=O)O (stereo partly drawn) [DOTA-NT-Cy5.5],not significantly different,very weak fluorescent signals,tumor localization was clearly inhibited by coinjected Cys-NT peptide,–,–,–,–,–,–,–,–,–,–,–,–,–,–,–
"CC[C@H](C)[C@H](NC(=O)[C@H](Cc1ccc(O)cc1)NC(=O)[C@@H]1CCCN1C(=O)[C@H](CCCNC(=N)N)NC(=O)[C@H](CCCNC(=N)N)NC(=O)[C@@H]1CCCN1C(=O)[C@H](CCCCN)NC(=O)[C@H](CSC1CC(=O)N(CCNC(=O)CCCCC[N+]2=C(C=CC=CC=C3N(CC)c4ccc5c(S(=O)(=O)O)cc(S(=O)(=O)[O-])cc5c4C3(C)C)C(C)(C)c3c2ccc2c(S(=O)(=O)O)cc(S(=O)(=O)O)cc32)C1=O)NC(=O)CN1CCN(CC(=O)O)CCN(CC(=O)O)CCN(CC(=O)O)CC1)C(=O)N[C@@H](CC(C)C)C(=O)O (stereo partly drawn) [^64Cu-DOTA-NT-Cy5.5, metal not drawn]",–,–,–,greater than 98.9%,> 96.9%,> 90.8%,higher tumor uptake than liver,both PET and fluorescence gave good tumor to muscle contrast,"The tumor, liver, and kidneys are three motifs that showed high probe uptake",the HT-29 tumor lit up at all the time points examined,17.44 ± 3.25,HT-29 tumor has lower uptake than liver,"The muscle, lung, and heart had relatively low uptake",14.2 ± 1.33 %ID/g,4.63 ± 0.74 %ID/g,1.91 ± 0.22 %ID/g,nonradioactive Cys-NT peptide significantly (P < 0.05) inhibited the tumor uptake,no significant difference in most of the normal organs

# From article PMC5460915 (Molecular pharmaceutics, 2015)
